Reference: ChEMBL document CHEMBL4680236, “Design, synthesis and structure-activity relationships of novel 15-membered macrolides: Quinolone/quinoline-containing sidechains tethered to the C-6 position of azithromycin acylides” (Eur J Med Chem, 2020)
≈ marks a conversion by molar mass, not a printed value.

Legend:
Type in all cases: functional
Streptococcus pyogenes [1] = assay: Bactericidal activity against MLSB-resistant Streptococcus pyogenes 12-206 harboring ermA gene
Summary of the method: (§1)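 Bacteria were exposed to 1- to 8-fold their MIC of test sample, then transferred to fresh culture medium without antibacterial compound and incubated for the required time. Colonies were then counted. MBC is the lowest concentration giving a reduction in colony number of >3 Log₁₀.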

Streptococcus pneumoniae [2] = assay: Antibacterial activity against Erythromycin-susceptible Streptococcus pneumoniae ATCC 49619 assessed as reduction in microbial growth
Staphylococcus aureus [3] = assay: Bactericidal activity against MLSB/methicillin-resistant Staphylococcus aureus 15B196; summary of the method: as §1
Streptococcus pneumoniae [4] = assay: Antibacterial activity against MLSB-resistant Streptococcus pneumoniae 07P390 harboring ermB gene assessed as reduction in microbial growth
Streptococcus pneumoniae [5] = assay: Ratio of MBC to MIC against penicillin-susceptible Streptococcus pneumoniae PU09
Streptococcus pneumoniae [6] = assay: Bactericidal activity against MLSB-resistant Streptococcus pneumoniae 07P390 harboring ermB gene assessed as reduction in microbial growth; summary of the method: as §1
Staphylococcus aureus [7] = assay: Antibacterial activity against MLSB/methicillin-resistant Staphylococcus aureus 15B196 assessed as reduction in microbial growth
Haemophilus influenzae [8] = assay: Antibacterial activity against azithromycin-susceptible Haemophilus influenzae ATCC 49247 assessed as reduction in microbial growth
Staphylococcus aureus [9] = assay: Antibacterial activity against MLSB/methicillin/ciprofloxacin-resistant Staphylococcus aureus PU32 harboring ermA gene assessed as reduction in microbial growth
Streptococcus pneumoniae [10] = assay: Antibacterial activity against penicillin-susceptible Streptococcus pneumoniae PU09 harboring mef gene assessed as reduction in microbial growth
Staphylococcus aureus [11] = assay: Bactericidal activity against MLSB/methicillin/ciprofloxacin-resistant Staphylococcus aureus PU32 harboring ermA gene; summary of the method: as §1
Streptococcus pyogenes [12] = assay: Ratio of MBC to MIC against MLSB-resistant Streptococcus pyogenes 12-206 harboring ermA gene
Haemophilus influenzae [13] = assay: Ratio of MBC to MIC against azithromycin-susceptible Haemophilus influenzae ATCC 49247
Haemophilus influenzae [14] = assay: Bactericidal activity against azithromycin-susceptible Haemophilus influenzae ATCC 49247
Summary of the method: (§2)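 Bacteria were exposed to 1- to 8-fold MIC of the sample, then transferred to fresh medium without antibacterial. After further incubation, colonies were counted. MBC was taken as the lowest concentration giving a >3 log10 reduction in colony number.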

Streptococcus pneumoniae [15] = assay: Ratio of MBC to MIC against Erythromycin-susceptible Streptococcus pneumoniae ATCC 49619
Streptococcus pneumoniae [16] = assay: Bactericidal activity against Erythromycin-susceptible Streptococcus pneumoniae ATCC 49619; summary of the method: as §2
Streptococcus pyogenes [17] = assay: Antibacterial activity against MLSB-resistant Streptococcus pyogenes 12-206 harboring ermA gene assessed as reduction in microbial growth
Streptococcus pneumoniae [18] = assay: Bactericidal activity against penicillin-susceptible Streptococcus pneumoniae PU09 harboring mef gene; summary of the method: as §1

`CC[C@H]1OC(=O)[C@H](C)[C@@H](OC(=O)Cc2ccccn2)[C@H](C)[C@@H](O[C@@H]2O[C@H](C)C[C@H](N(C)C)[C@H]2O)[C@](C)(OC(=O)CCNCCC#Cc2ccc3c(c2)c(=O)c(C(=O)NC)cn3C2CC2)C[C@@H](C)CN(C)[C@H](C)[C@@H](O)[C@]1(C)O` gave an MBC (Streptococcus pyogenes [1]) of 128 µg/mL (≈ 119 µM), an MIC (Streptococcus pneumoniae [2]) of 0.5 µg/mL and an MBC (Staphylococcus aureus [3]) of over 256 µg/mL. It also gave an MIC (Streptococcus pneumoniae [4]) of 256 µg/mL, a Ratio (Streptococcus pneumoniae [5]) of 2 and an MBC (Streptococcus pneumoniae [6]) of 256 µg/mL. The MIC (Staphylococcus aureus [7]) was over 256 µg/mL, the MIC (Haemophilus influenzae [8]) was 64 µg/mL and the MIC (Staphylococcus aureus [9]) was over 256 µg/mL. For the same compound, the MIC (Streptococcus pneumoniae [10]) was 4 µg/mL, the MBC (Staphylococcus aureus [11]) was over 256 µg/mL and the Ratio (Streptococcus pyogenes [12]) was 4. The Ratio (Haemophilus influenzae [13]) was 2, the MBC (Haemophilus influenzae [14]) was 128 µg/mL (≈ 119 µM) and the Ratio (Streptococcus pneumoniae [15]) was 2. The MBC (Streptococcus pneumoniae [16]) was 1 µg/mL (≈ 0.932 µM), the MIC (Streptococcus pyogenes [17]) was 32 µg/mL and the MBC (Streptococcus pneumoniae [18]) was 8 µg/mL (≈ 7.45 µM).

`CC[C@H]1OC(=O)[C@H](C)[C@@H](OC(=O)Cc2ccccn2)[C@H](C)[C@@H](O[C@@H]2O[C@H](C)C[C@H](N(C)C)[C@H]2O)[C@](C)(OC(=O)CCN2CCN(c3cc4c(cc3F)c(=O)c(C(=O)O)cn4C3CC3)CC2)C[C@@H](C)CN(C)[C@H](C)[C@H]2OC(=O)O[C@@]21C` showed an MBC (Streptococcus pyogenes [1]) of over 256 µg/mL, an MIC (Streptococcus pneumoniae [2]) of 4 µg/mL and an MBC (Staphylococcus aureus [3]) of over 256 µg/mL. It also gave an MIC (Streptococcus pneumoniae [4]) of over 256 µg/mL, a Ratio (Streptococcus pneumoniae [5]) of 4 and an MBC (Streptococcus pneumoniae [6]) of over 256 µg/mL. For the same compound, the MIC (Staphylococcus aureus [7]) was over 256 µg/mL, the MIC (Haemophilus influenzae [8]) was 8 µg/mL and the MIC (Staphylococcus aureus [9]) was over 256 µg/mL. For the same compound, the MIC (Streptococcus pneumoniae [10]) was 4 µg/mL, the MBC (Staphylococcus aureus [11]) was over 256 µg/mL and the Ratio (Streptococcus pyogenes [12]) was over 8. For the same compound, the Ratio (Haemophilus influenzae [13]) was 2, the MBC (Haemophilus influenzae [14]) was 16 µg/mL (≈ 14.3 µM) and the Ratio (Streptococcus pneumoniae [15]) was 4. It also gave an MBC (Streptococcus pneumoniae [16]) of 16 µg/mL (≈ 14.3 µM), an MIC (Streptococcus pyogenes [17]) of 64 µg/mL and an MBC (Streptococcus pneumoniae [18]) of 16 µg/mL (≈ 14.3 µM).

In the case of `CC[C@H]1OC(=O)[C@H](C)[C@@H](OC(=O)Cc2ccccn2)[C@H](C)[C@@H](O[C@@H]2O[C@H](C)C[C@H](N(C)C)[C@H]2O)[C@](C)(OC(=O)CCNCCC#Cc2ccc3c(c2)c(=O)c(C(N)=O)cn3C2CC2)C[C@@H](C)CN(C)[C@H](C)[C@@H](O)[C@]1(C)O`, the MBC (Streptococcus pyogenes [1]) is reported as 128 µg/mL (≈ 121 µM), the MIC (Streptococcus pneumoniae [2]) is reported as 0.5 µg/mL and the MBC (Staphylococcus aureus [3]) is reported as over 256 µg/mL. For the same compound, the MIC (Streptococcus pneumoniae [4]) was 256 µg/mL, the Ratio (Streptococcus pneumoniae [5]) was 1 and the MBC (Streptococcus pneumoniae [6]) was over 256 µg/mL. For the same compound, the MIC (Staphylococcus aureus [7]) was over 256 µg/mL, the MIC (Haemophilus influenzae [8]) was 64 µg/mL and the MIC (Staphylococcus aureus [9]) was 128 µg/mL. For the same compound, the MIC (Streptococcus pneumoniae [10]) was 4 µg/mL, the MBC (Staphylococcus aureus [11]) was over 256 µg/mL and the Ratio (Streptococcus pyogenes [12]) was 4. For the same compound, the Ratio (Haemophilus influenzae [13]) was 1, the MBC (Haemophilus influenzae [14]) was 64 µg/mL (≈ 60.4 µM) and the Ratio (Streptococcus pneumoniae [15]) was 1. For the same compound, the MBC (Streptococcus pneumoniae [16]) was 0.5 µg/mL (≈ 0.472 µM), the MIC (Streptococcus pyogenes [17]) was 32 µg/mL and the MBC (Streptococcus pneumoniae [18]) was 4 µg/mL (≈ 3.78 µM).

`CC[C@H]1OC(=O)[C@H](C)[C@@H](OC(=O)Cc2ccccn2)[C@H](C)[C@@H](O[C@@H]2O[C@H](C)C[C@H](N(C)C)[C@H]2O)[C@](C)(OC(=O)CCN2CCN(c3cc4c(cc3F)c(=O)c(C(N)=O)cn4C3CC3)CC2)C[C@@H](C)CN(C)[C@H](C)[C@@H](O)[C@]1(C)O` gave an MBC (Streptococcus pyogenes [1]) of 128 µg/mL (≈ 117 µM), an MIC (Streptococcus pneumoniae [2]) of 0.25 µg/mL and an MBC (Staphylococcus aureus [3]) of over 256 µg/mL. The MIC (Streptococcus pneumoniae [4]) was 128 µg/mL, the Ratio (Streptococcus pneumoniae [5]) was 1 and the MBC (Streptococcus pneumoniae [6]) was 128 µg/mL. For the same compound, the MIC (Staphylococcus aureus [7]) was over 256 µg/mL, the MIC (Haemophilus influenzae [8]) was 64 µg/mL and the MIC (Staphylococcus aureus [9]) was 128 µg/mL. The MIC (Streptococcus pneumoniae [10]) was 4 µg/mL, the MBC (Staphylococcus aureus [11]) was over 256 µg/mL and the Ratio (Streptococcus pyogenes [12]) was 8. It also gave a Ratio (Haemophilus influenzae [13]) of 2, an MBC (Haemophilus influenzae [14]) of 128 µg/mL (≈ 117 µM) and a Ratio (Streptococcus pneumoniae [15]) of 2. For the same compound, the MBC (Streptococcus pneumoniae [16]) was 0.5 µg/mL (≈ 0.457 µM), the MIC (Streptococcus pyogenes [17]) was 16 µg/mL and the MBC (Streptococcus pneumoniae [18]) was 4 µg/mL (≈ 3.66 µM).

Work on `CC[C@H]1OC(=O)[C@H](C)[C@@H](OC(=O)Cc2ccccn2)[C@H](C)[C@@H](O[C@@H]2O[C@H](C)C[C@H](N(C)C)[C@H]2O)[C@](C)(OC(=O)CCN2CCN(c3cc4c(cc3F)c(=O)c(C(N)=O)cn4CC)CC2)C[C@@H](C)CN(C)[C@H](C)[C@@H](O)[C@]1(C)O` yielded an MBC (Streptococcus pyogenes [1]) of 128 µg/mL (≈ 118 µM), an MIC (Streptococcus pneumoniae [2]) of 0.5 µg/mL and an MBC (Staphylococcus aureus [3]) of 128 µg/mL (≈ 118 µM). For the same compound, the MIC (Streptococcus pneumoniae [4]) was 64 µg/mL, the Ratio (Streptococcus pneumoniae [5]) was 2 and the MBC (Streptococcus pneumoniae [6]) was 128 µg/mL. It also gave an MIC (Staphylococcus aureus [7]) of 128 µg/mL, an MIC (Haemophilus influenzae [8]) of 4 µg/mL and an MIC (Staphylococcus aureus [9]) of 128 µg/mL. For the same compound, the MIC (Streptococcus pneumoniae [10]) was 4 µg/mL, the MBC (Staphylococcus aureus [11]) was over 256 µg/mL and the Ratio (Streptococcus pyogenes [12]) was 8. For the same compound, the Ratio (Haemophilus influenzae [13]) was 1, the MBC (Haemophilus influenzae [14]) was 4 µg/mL (≈ 3.7 µM) and the Ratio (Streptococcus pneumoniae [15]) was 2. For the same compound, the MBC (Streptococcus pneumoniae [16]) was 1 µg/mL (≈ 0.924 µM), the MIC (Streptococcus pyogenes [17]) was 16 µg/mL and the MBC (Streptococcus pneumoniae [18]) was 8 µg/mL (≈ 7.39 µM).
